Test results from ChEMBL document CHEMBL1275329, “Fruitful adrenergic α(2C)-agonism/α(2A)-antagonism combination to prevent and contrast morphine tolerance and dependence” (J Med Chem, 2010).
Active and inactive are the calls of the source. The calls are words filed in the database; no cut-off is given here.

Tests used:
[1] = molecular target: T1, Alpha-2C adrenergic receptor (Homo sapiens) (UniProt P18825); assay: Agonist activity at human Alpha-2C adrenoceptor expressed in CHO cells assessed as induction of extracellular acidification by microphysiometry relative to (-)noradrenaline; type: functional, cell-based
T1 sequence (whole entry): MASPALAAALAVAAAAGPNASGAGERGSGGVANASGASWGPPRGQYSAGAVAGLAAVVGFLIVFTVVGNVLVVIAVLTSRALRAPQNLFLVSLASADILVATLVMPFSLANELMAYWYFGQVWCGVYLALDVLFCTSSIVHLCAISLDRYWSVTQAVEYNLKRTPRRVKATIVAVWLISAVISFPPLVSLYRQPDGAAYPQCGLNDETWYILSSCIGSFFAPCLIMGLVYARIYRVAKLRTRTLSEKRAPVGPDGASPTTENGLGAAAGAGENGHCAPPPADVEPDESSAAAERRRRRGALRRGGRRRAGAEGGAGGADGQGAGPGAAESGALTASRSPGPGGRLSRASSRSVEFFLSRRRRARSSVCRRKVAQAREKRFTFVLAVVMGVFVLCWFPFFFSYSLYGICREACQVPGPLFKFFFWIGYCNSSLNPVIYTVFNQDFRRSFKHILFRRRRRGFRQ
Method in brief: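 Cytosensor microphysiometry on CHO cells stably expressing one human α2-AR subtype, seeded at 3 × 10⁵ cells/cup and grown 24 h at 37 °C. Cells were perfused with bicarbonate-free DMEM and exposed to agonist for 4 min, with 30 min washes between exposures. The read-out is the change in acidification rate: peak after agonist minus the mean of three prior readings. […] Mean ± SEM, 3–6 experiments.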

[2] = molecular target: T2, Alpha-2A adrenergic receptor (Homo sapiens) (UniProt P08913); assay: Antagonist activity at human alpha2A adrenoceptor expressed in CHO cells assessed as effect on agonist-induced extracellular acidification by microphysiometry; type: functional, cell-based
T2 sequence (whole entry): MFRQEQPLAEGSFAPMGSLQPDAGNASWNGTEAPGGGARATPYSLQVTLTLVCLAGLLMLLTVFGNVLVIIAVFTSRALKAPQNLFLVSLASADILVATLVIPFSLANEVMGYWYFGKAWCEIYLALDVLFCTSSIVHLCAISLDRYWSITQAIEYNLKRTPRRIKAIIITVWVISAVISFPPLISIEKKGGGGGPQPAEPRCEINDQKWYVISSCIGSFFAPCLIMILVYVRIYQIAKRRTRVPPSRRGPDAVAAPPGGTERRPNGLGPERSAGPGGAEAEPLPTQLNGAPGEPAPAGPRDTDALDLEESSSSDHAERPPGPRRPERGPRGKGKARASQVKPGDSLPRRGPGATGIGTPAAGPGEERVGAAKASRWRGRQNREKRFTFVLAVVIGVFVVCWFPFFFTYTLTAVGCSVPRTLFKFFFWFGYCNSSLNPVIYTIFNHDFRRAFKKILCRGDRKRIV
Method in brief: (§1)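 CHO cells stably expressing one human α2-AR subtype were run on the Cytosensor microphysiometer with bicarbonate-free DMEM perfusion. […] Kb = M/(concentration ratio − 1), where the ratio is EC50 with antagonist over EC50 without. Reported as pKb, mean ± SEM of 3–6 experiments.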

[3] = molecular target: T3, Alpha-2B adrenergic receptor (Homo sapiens) (UniProt P18089); assay: Antagonist activity at human alpha2B adrenoceptor expressed in CHO cells assessed as effect on agonist-induced extracellular acidification by microphysiometry; type: functional, cell-based; method in brief: as §1
T3 sequence (whole entry): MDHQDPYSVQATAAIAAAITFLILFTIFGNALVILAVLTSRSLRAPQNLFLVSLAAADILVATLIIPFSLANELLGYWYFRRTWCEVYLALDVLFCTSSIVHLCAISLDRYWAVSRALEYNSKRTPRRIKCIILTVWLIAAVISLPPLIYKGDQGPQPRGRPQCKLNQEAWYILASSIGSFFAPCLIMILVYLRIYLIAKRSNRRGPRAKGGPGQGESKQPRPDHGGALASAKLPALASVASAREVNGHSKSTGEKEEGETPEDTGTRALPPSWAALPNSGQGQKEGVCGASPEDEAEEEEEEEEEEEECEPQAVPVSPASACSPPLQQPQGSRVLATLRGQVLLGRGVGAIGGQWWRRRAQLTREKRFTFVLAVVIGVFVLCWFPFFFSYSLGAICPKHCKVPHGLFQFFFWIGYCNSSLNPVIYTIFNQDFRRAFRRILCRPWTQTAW

[4] = molecular target: T4, Alpha-2C adrenergic receptor (Homo sapiens, UniProt P18825); assay: Agonist activity at human Alpha-2C adrenoceptor expressed in CHO cells assessed as induction of extracellular acidification by microphysiometry; type: functional, cell-based
T4 sequence (P18825 whole entry): T1 sequence (whole entry)
Method in brief: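 Cytosensor microphysiometry on CHO cells stably expressing one human α2-AR subtype, seeded at 3 × 10⁵ cells/cup and grown 24 h at 37 °C. Cells were perfused with bicarbonate-free DMEM and exposed to agonist for 4 min, with 30 min washes between exposures. The read-out is the change in acidification rate: peak after agonist minus the mean of three prior readings. Mean ± SEM, 3–6 experiments.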

[5] = molecular target: T5, Alpha-2B adrenergic receptor (Homo sapiens, UniProt P18089); assay: Agonist activity at human alpha2B adrenoceptor expressed in CHO cells assessed as induction of extracellular acidification by microphysiometry
T5 sequence (P18089 whole entry): T3 sequence (whole entry)

[6] = molecular target: T5, Alpha-2B adrenergic receptor; assay: Displacement of [3H]RX821002 from human alpha2B adrenoceptor expressed in CHO cells; type: cell-based
Method in brief: (§2)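 Buffer was Tris-Mg (50 mM Tris-HCl, 0.5 mM MgCl2, pH 7.5), competitor 10^-9 to 10^-4 M, 30 min at room temperature. Bound ligand was filtered and counted. Ki by nonlinear one- or two-site fit, reported as pKi.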

[7] = molecular target: T4, Alpha-2C adrenergic receptor; assay: Displacement of [3H]RX821002 from human Alpha-2C adrenoceptor expressed in CHO cells; type: cell-based; method in brief: as §2
[8] = molecular target: T6, Alpha-2A adrenergic receptor (Homo sapiens, UniProt P08913); assay: Agonist activity at human alpha2A adrenoceptor expressed in CHO cells assessed as induction of extracellular acidification by microphysiometry; type: functional, cell-based
T6 sequence (P08913 whole entry): T2 sequence (whole entry)
Method in brief: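 CHO cells stably expressing human α2A-AR were seeded at 3 × 10⁵ cells/cup and held 24 h at 37 °C under 5% CO₂. They were then perfused at 100 μL/min with bicarbonate-free DMEM containing glutamine and NaCl. Agonist exposure lasted 4 min, with 30 min washes between exposures.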

[9] = molecular target: T6, Alpha-2A adrenergic receptor; assay: Displacement of [3H]RX821002 from human alpha2A adrenoceptor expressed in CHO cells; type: cell-based
Method in brief: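 Crude membranes from CHO cells expressing human α2A-AR were incubated in Tris-Mg buffer (50 mM Tris-HCl, 0.5 mM MgCl₂, pH 7.5). Ki came from one- or two-site nonlinear regression and is given as pKi.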

[10] = molecular target: T3, Alpha-2B adrenergic receptor (Homo sapiens); conditions: CHO
Mus musculus [11] = assay: Analgesic effect in CD1 mouse at 0.05 mg/kg, ip by radiant heat tail flick test; type: functional, organism-based; design: dose 0.05 mg/kg
Method in brief: (§3)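 Male CD-1 mice (25–35 g) received test agent 0.05 mg/kg ip or vehicle 15 min before morphine 5 mg/kg sc. Radiant-heat tail-flick to the lower third of the tail; baseline latency (2–3 s) is the mean of two trials. Latencies were read at 30, 60, 90, 120 and 240 min and expressed as %MPE. 7–8 mice per group, mean ± SEM.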

Mus musculus [12] = assay: Enhancement of morphine-induced analgesic effect in CD1 mouse at 0.05 mg/kg, ip administered 15 mins before morphine dosing measured 30 to 240 mins post morphine challenge by radiant heat tail flick test; type: functional, organism-based; design: dose 0.05 mg/kg; method in brief: as §3
Mus musculus [13] = assay: Reduction in morphine dependence expression in CD1 mouse assessed as decrease in expression of naloxone-precipitated withdrawal syndrome at 0.05 mg/kg, ip bid administered 15 mins before last morphine dosing […]; type: functional, organism-based; design: dose 0.05 mg/kg
Method in brief: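 In male CD-1 mice, morphine 10 mg/kg sc was given twice daily at 12 h intervals for 6 days, with test agent 0.05 mg/kg ip 15 min before each morphine dose. Jumping was counted, and somatic signs were scored as the sum of rearing, forepaw tremor and teeth chatter. Blind observers; mean ± SEM.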

Mus musculus [14] = assay: Reduction in morphine dependence expression in CD1 mouse assessed as decrease in expression of naloxone-precipitated withdrawal syndrome at 0.05 mg/kg, ip administered as single dose […] on test day post morphine challenge […]; type: functional, organism-based; design: dose 0.05 mg/kg
Mus musculus [15] = assay: Toxicity in CD1 mouse assessed as effect on sleep duration at 0.05 mg/kg, ip by pentobarbital sodium induced sleep time assay; type: organism-based; design: dose 0.05 mg/kg, route intraperitoneal; conditions: in vivo
Method in brief: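 Male CD-1 mice (n = 10 per group) were given test agent 0.05 mg/kg or vehicle, then sodium pentobarbital 50 mg/kg ip 15 min later. Sleep duration, the time from loss to regain of the righting reflex, was recorded in seconds. Mean ± SEM.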

Mus musculus [16] = assay: Enhancement of morphine-induced analgesic effect in CD1 mouse at 0.05 mg/kg, ip administered 15 mins before morphine dosing measured 30 to 240 mins post morphine challenge in presence of Alpha-2C adrenergic receptor antagonist yohimbine by radiant heat tail flick test; type: functional, organism-based; design: dose 0.05 mg/kg
Method in brief: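 Male CD-1 mice got yohimbine 1.250 mg/kg ip 15 min before test agent (0.05 mg/kg ip). Test agent was given 15 min before morphine 5 mg/kg sc. Radiant-heat tail-flick latency was read 30–240 min after morphine and expressed as %MPE.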

Mus musculus [17] = assay: Reduction in morphine tolerance acquisition in CD1 mouse assessed as morphine analgesic effect incidence at 0.05 mg/kg, ip administered as single dose 15 mins before last morphine dosing on test day post morphine challenge by radiant heat tail flick test; type: functional
Method in brief: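 Tolerance was induced in male CD-1 mice with morphine 10 mg/kg sc twice daily at 12 h intervals for 5 days. On day 5, test agent 0.05 mg/kg ip was given once, 15 min before the last morphine injection. Tail-flick antinociception was read 30 min after that injection and expressed as %MPE, with day 1 vs day 5 compared.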

Mus musculus [18] = assay: Reduction in morphine tolerance acquisition in CD1 mouse assessed as morphine analgesic effect incidence at 0.05 mg/kg, ip bid administered 15 mins before last morphine dosing by radiant heat tail flick test; type: functional, organism-based; design: dose 0.05 mg/kg

| Structure (SMILES) | Intrinsic activity [1] | pKb [2] | pKb [3] | EC50 [4] [nM] | Ki [6] [nM] | Ki [7] [nM] | Ki [9] [nM] | other results |
| --- | --- | --- | --- | --- | --- | --- | --- | --- |
| CC(Oc1ccccc1-c1ccccc1)C1=NCCN1 (racemic) | 0.8 | – | – | – | – | – | – | – |
| C[C@@H](Oc1ccccc1-c1ccccc1)C1=NCCN1 | 0.7 | – | – | – | – | – | – | – |
| C[C@H](Oc1ccccc1-c1cccc([N+](=O)[O-])c1)C1=NCCN1 | 0.45 | 7.35 | 5.93 | – | – | – | – | – |
| C[C@H](Oc1ccccc1-c1ccsc1)C1=NCCN1 | 0.9 | – | – | 6.31 | 447 | 126 | 44.7 | EC50 [5]: 1000 nM; EC50 [8]: 63.1 nM |
| C[C@@H](Oc1ccccc1C1CC1)C1=NCCN1 | 0.5 | 6.9 | – | 126 | 562 | 126 | 44.7 | pEC50 [10]: inactive; Activity (Mus musculus [11]): inactive; Activity (Mus musculus [12]): Active |
| C[C@@H](Oc1ccccc1-c1cccc(O)c1)C1=NCCN1 | 1 | 6.4 | 5.67 | 25.1 | 316 | 31.6 | 39.8 | – |
| C[C@@H](Oc1ccccc1-c1cccc([N+](=O)[O-])c1)C1=NCCN1 | 0.8 | 7.11 | 6.07 | – | – | – | – | – |
| C=CCc1ccccc1O[C@H](C)C1=NCCN1 | 0.5 | 7.4 | – | 186 | 562 | 178 | – | Activity (Mus musculus [13]): Active; pEC50 [10]: inactive; Activity (Mus musculus [14]): Active; Activity (Mus musculus [11]): inactive; Activity (Mus musculus [12]): Active; Activity (Mus musculus [15]): Non-toxic; Activity (Mus musculus [16]): inactive; Activity (Mus musculus [17]): inactive; Activity (Mus musculus [18]): Active |
| CC(Oc1ccccc1-c1cccc([N+](=O)[O-])c1)C1=NCCN1 (racemic) | 0.6 | 6.8 | 5.9 | – | – | – | – | – |
| CC(Oc1ccccc1C1CC1)C1=NCCN1 (racemic) | 0.9 | 7 | – | 39.8 | 309 | 79.4 | 22.9 | EC50 [5]: 3160 nM |
